Sequences and labels used below:
B1: NELF-E aptamer (parent)
chain: CCCAACGACUGCCGAGCGAGAUUACGCUUGAGCGCCCCACUGAGGAUGCCCACGGGCGAUUGGGGCACGG

Results on 39 variants are retold here after the RNAGym collection of RNA variant scans (doi:10.1038/nmeth.2970).

In the series the parent is B1. Description: HiTS-RAP. The following applies: with NELF-E (Drosophila). The procedure, abridged: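 Aptamer DNA templates bearing a T7 promoter and a ter site were sequenced on an Illumina GAIIx flowcell. T7 RNA polymerase then transcribed them in situ, and GST-Tus halted transcription over 30 minutes at 37°C. After a 30-minute room-temperature equilibration with NELF-E-mOrange at 0.064 to 1000 nM in HEPES binding buffer, clusters were imaged, using only the first binding curve. Intensities normalised to sequencing intensity were averaged per sequence and fitted with weighted Hill fits to give Kd, retaining only fits whose variance stayed under 1,000,000.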
Regarding CCCGACGACUGCCGAGCGAGACUACGCUUGAGCGCCCCACUGAGGAUGCCCACGGGCGAUUGGGGCACGG [A4G U22C], the Kd is 4.86 nM.
Consider CCCGACGACUGCCGAGCGAGAAUACGCUUGAGCGCCCCACUGAGGAUGCCCACGGGCGAUUGGGGCACGG [A4G U22A], for which the Kd came to 6.17 nM.
As for CCCGACGACUGCCGAGCGAGAGUACGCUUGAGCGCCCCACUGAGGAUGCCCACGGGCGAUUGGGGCACGG [A4G U22G], the Kd was found to be 5.51 nM.
The value for CCCUGCGACUGCCGAGCGAGAUUACGCUUGAGCGCCCCACUGAGGAUGCCCACGGGCGAUUGGGGCACGG [A4U A5G] was 5.88 nM.
In the case of CCCUUCGACUGCCGAGCGAGAUUACGCUUGAGCGCCCCACUGAGGAUGCCCACGGGCGAUUGGGGCACGG [A4U A5U], the equilibrium dissociation constant (Kd) stood at 4.82 nM.
As to CCCGACGACUGCCGAGCGAGAUUACGCUUGAGCGCCCCACAGAGGAUGCCCACGGGCGAUUGGGGCACGG [A4G U41A], the Kd amounted to 73.6 nM.
Take CCCGACGACUGCCGAGCGAGAUUACGCUUGAGCGCCCCACGGAGGAUGCCCACGGGCGAUUGGGGCACGG [A4G U41G]: the Kd was 5.56 nM.
As for CCCGACGACUGCCGAGCGAGAUUACGCUUGAGCGCCCCACCGAGGAUGCCCACGGGCGAUUGGGGCACGG [A4G U41C], the Kd is 73 nM.
As for CCCUACGACUGCCGAGCGUGAUUACGCUUGAGCGCCCCACUGAGGAUGCCCACGGGCGAUUGGGGCACGG [A4U A19U], the Kd turned out to be 5.66 nM.
In the case of CCCUACGACUGCCGAGCGGGAUUACGCUUGAGCGCCCCACUGAGGAUGCCCACGGGCGAUUGGGGCACGG [A4U A19G], the Kd came to 6.92 nM.
To CCCUACGACUGCCGAGCGAGAUUACGCUUGAGCGCCCCACUGAGGAUGCCCACGGGCGAUUGGGGCACGG [A4U] belongs 5.39 nM.
Take CCCGACGACUGCCGAGCGAGAUGACGCUUGAGCGCCCCACUGAGGAUGCCCACGGGCGAUUGGGGCACGG [A4G U23G]: the Kd came to 5.42 nM.
The value for CCCGACGACUGCCGAGCGAGAUCACGCUUGAGCGCCCCACUGAGGAUGCCCACGGGCGAUUGGGGCACGG [A4G U23C] was 4.96 nM.
In the case of CCCGACGACUGCCGAGCGAGAUAACGCUUGAGCGCCCCACUGAGGAUGCCCACGGGCGAUUGGGGCACGG [A4G U23A], the Kd came to 5.89 nM.
In the case of CCCGACGACAGCCGAGCGAGAUUACGCUUGAGCGCCCCACUGAGGAUGCCCACGGGCGAUUGGGGCACGG [A4G U10A], the Kd came to 5.89 nM.
To CCCGACGACGGCCGAGCGAGAUUACGCUUGAGCGCCCCACUGAGGAUGCCCACGGGCGAUUGGGGCACGG [A4G U10G] belongs 5.09 nM; to CCCGACGACCGCCGAGCGAGAUUACGCUUGAGCGCCCCACUGAGGAUGCCCACGGGCGAUUGGGGCACGG [A4G U10C], 5.06 nM; to CCCGACGACUGCCGAGCGAGAUUACGCUUGAGCGCCCCACUGAGGAUGCCCACGGGCGAGUGGGGCACGG [A4G U60G], 6.94 nM.
As for CCCGACGACUGCCGAGCGAGAUUACGCUUGAGCGCCCCACUGAGGAUGCCCACGGGCGAAUGGGGCACGG [A4G U60A], the dissociation constant Kd worked out at 10.6 nM.
Regarding CCCGACGACUGCCGAGCGAGAUUACGCUUGAGCGCCCCACUGAGGAUGCCCACGGGCGACUGGGGCACGG [A4G U60C], the Kd came out at 9.89 nM.
On to CCCGACGACUGCCGAUCGAGAUUACGCUUGAGCGCCCCACUGAGGAUGCCCACGGGCGAUUGGGGCACGG [A4G G16U], for which the Kd was 6.47 nM.
In the case of CCCGACGACUGCCGAGCGAGAUUACGCUUGAGCGCCCCACUGAGGAUGCCCACGGUCGAUUGGGGCACGG [A4G G56U], the Kd was 6.06 nM.
With CCCGACGACUGCCGAGCGAGAUUACGCUUGAGCGCCCCACUGAGGAUGCCCACGGACGAUUGGGGCACGG [A4G G56A], the Kd amounted to 9.42 nM.
For the variant CCCGACGACUGCCGAGCGAGAUUACGCUUGAGCGCCCCACUAAGGAUGCCCACGGGCGAUUGGGGCACGG [A4G G42A], the Kd was determined as 45.2 nM.
As to CCCGACGACUGCCGAGCGAGAUUACGCUUGAGCGCCCCACUUAGGAUGCCCACGGGCGAUUGGGGCACGG [A4G G42U], the Kd is 9.27 nM.
Consider CCCGACGACUGCCGAGCGAGAUUACACUUGAGCGCCCCACUGAGGAUGCCCACGGGCGAUUGGGGCACGG [A4G G26A], for which the Kd was 4.55 nM.
As to CCCGACGACUGCCGAGCGAGAUUACUCUUGAGCGCCCCACUGAGGAUGCCCACGGGCGAUUGGGGCACGG [A4G G26U], the Kd was found to be 7.06 nM.
For the variant CCCGACGACUGCCGAGCGAGAUUACGCUCGAGCGCCCCACUGAGGAUGCCCACGGGCGAUUGGGGCACGG [A4G U29C], the Kd worked out at 6.03 nM.
For CCCGACGACUGCCGAGCGAGAUUACGCUGGAGCGCCCCACUGAGGAUGCCCACGGGCGAUUGGGGCACGG [A4G U29G], the Kd is 5.5 nM.
To CCCGACGACUGCCGAGCGAGAUUACGCUAGAGCGCCCCACUGAGGAUGCCCACGGGCGAUUGGGGCACGG [A4G U29A] belongs 5.44 nM; to CCCGACGACUGCCGAGCGAGAUUACGCUUGAGCACCCCACUGAGGAUGCCCACGGGCGAUUGGGGCACGG [A4G G34A], 7.45 nM.
CCCGACGACUGCCGAGCGAGAUUACGCUUGAGCCCCCCACUGAGGAUGCCCACGGGCGAUUGGGGCACGG [A4G G34C]: the Kd came to 10.8 nM.
As for CCCGACGACUGCCGAGCGAGAUUACGCUUGAGCUCCCCACUGAGGAUGCCCACGGGCGAUUGGGGCACGG [A4G G34U], the Kd stood at 6.59 nM.
To CCCGACGACUGCCGAGCGAGAUUACGCUUGAGCGCCCCACUGAGGAUGCCCACGGGCGAUUGGGCCACGG [A4G G65C] belongs 16.2 nM; to CCCGACGACUGCCGAGCGAGAUUACGCUUGAGCGCCCCACUGAGGAUGCCCACGGGCGAUUGGGUCACGG [A4G G65U], 6.71 nM.
Regarding CCCGACGACUGCCGAGCGAGAUUACGCUUGAGCGCCCCACUGAGGAUGCCCACGGGCGAUUGGGACACGG [A4G G65A], the Kd is 5.5 nM.
To CCCGACGACUGCCGAGCGAGAUUACGCUUGAGCGCCCCACUGAGGAUGCCCACGCGCGAUUGGGGCACGG [A4G G55C] belongs 8.07 nM.
With CCCGACGACUGCCGAGCGAGAUUACGCUUGAGCGCCCCACUGAGGAUGCCCACGAGCGAUUGGGGCACGG [A4G G55A], the Kd is 8.61 nM.
Consider CCCGACGACUGCCGAGCGAGAUUACGCUUGAGCGCCCCACUGAGGAUGCCCACGUGCGAUUGGGGCACGG [A4G G55U], for which the Kd was found to be 7.68 nM.

Usually Kd stands for the concentration at which binding is half-saturated.
